In the EternaBench riboswitch data:

Tested on: MS2 coat protein
Assay: apparent Kd, MS2 coat protein; higher = weaker binding; RNA-MaP array; FMN 200 µM where present
Summary of the method: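 The titrant was SNAP-549-labelled MS2 coat protein, run from 0.7 or 1.5 nM in doubling steps to 3 µM. It was applied to designs transcribed by stalled E. coli RNA polymerase on Illumina sequencing-chip clusters, without ligand first and then with constant ligand, in 100 mM Tris-HCl pH 7.5, 80 mM KCl, 4 mM MgCl2, BSA, DTT, yeast tRNA and Tween-20. The apparent Kd is the median of filtered per-cluster binding-curve fits, with green signal normalised to red-channel RNA signal and control-cluster median Fmax.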

[1] = designed as: OFF switch for flavin mononucleotide, no ligand
[2] = ligand present: flavin mononucleotide, designed as: OFF switch for flavin mononucleotide
[3] = designed as: ON switch for flavin mononucleotide, no ligand
[4] = ligand present: flavin mononucleotide, designed as: ON switch for flavin mononucleotide

Sequence | apparent Kd [1] [nM] | apparent Kd [2] [nM] | apparent Kd [3] [nM] | apparent Kd [4] [nM]
CACAAGAAAGUCGAAGGUUGAAGUAGAAGGUUUAUAACAUGACAUGAGGAUCACCCAUGUGCCAAGAAGGAUAUGCUUUAAUCG | 11.4 | 9.43 | – | –
CACCGCGACAAUGCGGUGUCACAUGAGGAUCACCCAUGUUCACAGGAUAUGCGAUAGCCAACGAAGCAGAAGGGUGAUUACUUA | – | – | 32.3 | 172
CACCGUUAAAGAGGAUAUCGUACAUGAGGAUCACCCAUGUAAUAAAUGAGAAUUUCGGAUGUAUGCGAGAAGGCUUAAAUCGGC | 52.9 | 48.3 | – | –
CACGGCAUCGGAGGAUAUACAUGAGGAUCACCCAUGUGGGUUGUACGCCGUGUAGAAGGCCGAGACCACCUUCUAGCUGGGAAG | 11.7 | 33.1 | – | –
CACGGUGAUGUAGGAUAUACGCUGGAAUACAGCGUAGAAGGACAUGAGGAUCACCCAUGUAAAGUGUCUCCAAAUAACACCGUG | 32.5 | 90.5 | – | –
CACGUACAUGAGGAUCACCCAUGUUAGGAUAUGCCGGGUAAGAGAAAACUAAAAAUCCGUAGAAGGGACGAAAC | 34.1 | 33.8 | – | –
CACGUCCUCACAGGAUAUGCUGGACUUUGUCCAGCAGAAGGGUGACAUGAGGAUCACCCAUGUAAAAGGACGUGUAUAUUUAAU | – | – | 515 | 41.5
CACUGCAUGUAAGGAUAUCGACUGGAAUACAGUCGAGAAGGUACAUGAGGAUCACCCAUGUAAAUAAUAAUAAAUAAAGCAGUG | 15.3 | 24.4 | – | –
CACUGCAUGUAAGGAUAUCGACUGGAUAACAGUCGAGAAGGUACAUGAGGAUCACCCAUGUAAAUAAUAAUAAAUAAAGCAGUG | 15.1 | 25.1 | – | –
CAGAGGAUGUAAGGAUAUCGUCAGGAUAACUGACGAGAAGGUACAUGAGGAUCACCCAUGUAACUCUAAUAAUAAUAACCUCUG | 11.7 | 17.3 | – | –
CAGCCCUGAGGAUAUCCCUACUCGCACAUGAGGAUCACCCAUGUCCUCCUCCGGGCUUCGGGAGAAGGCAGGUCUC | 22.4 | 93.5 | – | –
CAGCGAAAGCUGAAUCUGUAGAGAGAGGAUAUACGAGGCGAAAUCCAUACAUGAGGAUCACCCAUGUAGAAGGCUCUCUACAGU | 155 | 363 | – | –
CAGCUACCCAGUAUGGGUUUAUGUGCAGAAGGCCAGGUACAUGAGGAUCACCCAUGUAAAGAUAUGGAGGAUAUGUUAGUGAAU | – | – | 17.9 | 6.66
CAGCUCGUGUGAGGAUAUGCCGCCGUUUCGGCUGCAGAAGGUGCUACGUUACAUGAGGAUCACCCAUGUCUCUGUUGUUUCGUU | – | – | 23.5 | 20.6
CAGCUCUGAGGAUAUCCACCCUCGUACAUGAGGAUCACCCAUGUUUCCCUCUGGGCUUUCGGAGAAGGCAGGUAUC | 59.1 | 55.3 | – | –
CAGCUGAAUGUGAGGAUAUUACGAGCUGCGGCUCGUGAGAAGGCACAUGAGGAUCACCCAUGUCUCAACAGCUG | 37.2 | 741 | – | –
CAGGAUAGAGGAUAUACAUAGAUACAGAUUCAUGUAAUCCUACAUGAGGAUCACCCAUGUAGAAGGCUAUCCUG | 14.9 | 64.9 | – | –
CAGGGUAGAGGAUAUACGUAGGUACAGAUCUGUGUGAUCCUACAUGAGGAUCACCCAUGUAGAAGGCUAGCCUG | 356 | 39.4 | – | –
CAGGGUCGUAUUCAGCCCGUCCACAUGAGGAUCACCCAUGUCAAGGAUAUAGAUUAAAAUACAAGCUAGAAGGUGACGCUGGGU | 14.3 | 42.6 | – | –
CAGGUAGACUGAGGAUAUACAAAAGACCUAGUCUAUCUAGGUCAACUCACAUGAGGAUCACCCAUGUAGAAGGCAGUCUGCCUG | 19.3 | 70.9 | – | –
CAGGUAGACUGAGGAUAUACAUACCAUCAGCUAGUCUAUCUAGCUGUCACAUGAGGAUCACCCAUGUAGAAGGCAGUCUGCCUG | 30.5 | 122 | – | –

Sequence | apparent Kd [1] [nM] | apparent Kd [2] [nM] | apparent Kd [3] [nM] | apparent Kd [4] [nM]
CAGGUAGACUGAGGAUAUACAUUAAACAGCUAGUCUAUCUAGCUGCUCACAUGAGGAUCACCCAUGUAGAAGGCAGUCUGCCUG | 26.1 | 75 | – | –
CAGGUGUUAGGAUAUCGGAGAUCGAGACCGACGGGAUGAGCCGAGAAGGAACAUGAGGAUCACCCAUGUAGGUG | 575 | 247 | – | –
CAGUAAUUCGAAGGAUAUGGUUACAUGAGGAUCACCCAUGUAUGAUUUGUGAUCUUAAAAUUGAUCCAGAAGGUCGAAUUACUG | 206 | 330 | – | –
CAGUACUGAGGAUAUACAUGAGGAUCACCCAUGUAAAAAACCUACGAAAGUAGGACAUGUAGAAGGCAGUACUG | 24.2 | 76.7 | – | –
CAGUACUGAGGAUAUACAUGAGGAUCACCCAUGUCUUAAAAGUAGGAUACUACUAUUAGUAGAAGGCAGUACUG | 13.2 | 34.9 | – | –
CAGUAGAUCCGAGGAUAUACAAUCCGGAAACGGUACAUGAGGAUCACCCAUGUAGAAGGCGGAUCUACAGGUACUAAAGUACCU | 5.56 | 8.31 | – | –
CAGUCUACAGGAUAUACAUGAGGAUCACCCAUGUGUAUCAACCUUCUGUAAUCCUCAUGUAGAAGGGUAGACUG | 16.3 | 13.7 | – | –
CAGUGCUGUCGAGAGGAUAUGCGGUGAUGGACAUGAGGAUCACCCAUGUUAGCGACAGCAUCACGGCAGAAGGCUCUACCCACUG | – | – | 29.4 | 17
CAGUUCUGAGGAUAUCCACCCUCGUACAUGAGGAUCACCCAUGUUUCCCUCUGGGCUUUCGGAGAAGGCAGGUAUC | 51.4 | 50.4 | – | –
CAGUUGGGCUCAGGAUAUCGGGUUUAACAUGAGGAUCACCCAUGUCGUCCGCGAAAGCGGAAUCACGAGAAGGGAGACCAGCGA | – | – | 9.12 | 6.42
CAUAACUUUGAUCUCUCCUACAUGAGGAUCACCCAUGUUGAGAGAAGGAGGCGGCAGAGUGCUGCCUAGGAUAUCUGAAGGGUC | 6.19 | 7.28 | – | –
CAUGGACGGUUAGGAUAUGACCUUUAAUGAAAGUCAGAAGGGAUCGCACAUGAGGAUCACCCAUGUCGCAGACUCGGGCGACUU | 14.9 | 21.1 | – | –
CAUUAAUUAAUUAGUUUAUAAAUACAGGAUAUGUUACAUGAGGAUCACCCAUGUUUACAUGGGAUACAGAAGGGUAAAUCAAUA | 192 | 145 | – | –
CAUUAAUUAAUUAGUUUAUACAUACAGGAUAUGUUACAUGAGGAUCACCCAUGUUUACAUGGGAUACAGAAGGGUAAAUAAAGA | 477 | 310 | – | –
CAUUAAUUCAUUAUAGUAAUUUUACAGGAUAUGUAACAUGAGGAUCACCCAUGUAUUCUAGGUUAACAGAAGGGUAUUACUUGU | 28.9 | 20.7 | – | –
CAUUAAUUCAUUAUAUUAAUUUUACAGGAUAUGUAACAUGAGGAUCACCCAUGUAUUCUAGGUUAACAGAAGGGUAUUGCUUGU | 24.5 | 21.3 | – | –
CAUUAAUUGAUUAUUGAAUAUUUACAGGAUAUGUAACAUGAGGAUCACCCAUGUAAACAUGGAUUACAGAAGGGUAUUUAUAGA | 37 | 26.1 | – | –
CCAACCGUAGGAUAUUCCAAGUCCGACAUGAGGAUCACCCAUGUGUUUCUCUGCGAUUUAGGAGAAGGGCGGUUGG | 349 | 474 | – | –
CCAAUGUAAGGAUAUGACAAUGGUAUCUUCGGAUACCAUUGUCAGAAGGUACAUGAGGAUCACCCAUGUAUAAA | 18.7 | 41.1 | – | –
CCACAGAUAGGAUAUACUGGGUGGGAUAAAUAUUUCCUGUGACAUGAGGAUCACCCAUGUAGAAGGAUCACAAG | 38.2 | 42.4 | – | –
CCACGUCACAUUAACAUGAGGAUCACCCAUGUCAAAAGACAUGAGGAUAUGCAUCCUAAUUGGAUGCAGAAGGCAUGGACGUGG | – | – | 475 | 36.1
